Source: ChEMBL document CHEMBL4190408 (J Med Chem, 2018)
In brackets after ≈: the same amount, converted by molar mass. One block for each molecule: values may come before it. Activity calls are given as the source filed them. No cut-off for these calls is given here.

Assays:
Mus musculus [1] = assay: Unbound Cmax in Balb/c mouse at 10 mg/kg, po after 1 hr; format: ADME, organism-based; settings: in vivo
Salmonella typhimurium [2] = assay: Genotoxicity in Salmonella typhimurium TA98 up to 1667 ug/plate in presence or absence of liver S9 fraction by Ames test; format: toxicity, organism-based; settings: salmonella enterica subsp. enterica serovar typhimurium
Method in brief: (§1)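 Three-strain bacterial miniAMES with TA1537, TA98 and TA100, with and without S9 activation. Top concentrations 500 and 1667 µg.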

physchem [3] = settings: pH 7.4 solution
Mus musculus [4] = assay: Unbound AUC (infinity) in Balb/c mouse at 30 mg/kg, po after 1 hr; format: ADME, organism-based; settings: in vivo
Mus musculus [5] = assay: Immunosuppressive activity in po dosed Balb/c mouse assessed as inhibition of anti-CD3-mediated T-cell activation by measuring IFNgamma release in plasma pretreated for 30 mins followed by anti-CD3 stimulation measured after 180 mins by ELISA; format: functional, organism-based
Method in brief: (§2)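 Balb/C mice (n=8 per group) were dosed orally with 1, 10 or 100 mpk in 0.1% Tween 80, 0.1% silicone antifoam, 1% methylcellulose (400 cps) vehicle, before anti-CD3 challenge. IFNγ release (pg/ml) was measured over a time course. Percent inhibition is the mean (±SEM) relative to the vehicle-treated positive control.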

Mus musculus [6] = assay: Unbound AUC (infinity) in Balb/c mouse at 10 mg/kg, po after 1 hr; format: ADME, organism-based; settings: in vivo
[7] = molecular target: Phosphatidylinositol 4-kinase type 2-beta (Homo sapiens) (UniProt Q8TCG2); assay: Inhibition of recombinant human full length GST-tagged PI4K2beta expressed in insect cells at 10 uM
Phosphatidylinositol 4-kinase type 2-beta (Homo sapiens), sequence (Q8TCG2 whole entry): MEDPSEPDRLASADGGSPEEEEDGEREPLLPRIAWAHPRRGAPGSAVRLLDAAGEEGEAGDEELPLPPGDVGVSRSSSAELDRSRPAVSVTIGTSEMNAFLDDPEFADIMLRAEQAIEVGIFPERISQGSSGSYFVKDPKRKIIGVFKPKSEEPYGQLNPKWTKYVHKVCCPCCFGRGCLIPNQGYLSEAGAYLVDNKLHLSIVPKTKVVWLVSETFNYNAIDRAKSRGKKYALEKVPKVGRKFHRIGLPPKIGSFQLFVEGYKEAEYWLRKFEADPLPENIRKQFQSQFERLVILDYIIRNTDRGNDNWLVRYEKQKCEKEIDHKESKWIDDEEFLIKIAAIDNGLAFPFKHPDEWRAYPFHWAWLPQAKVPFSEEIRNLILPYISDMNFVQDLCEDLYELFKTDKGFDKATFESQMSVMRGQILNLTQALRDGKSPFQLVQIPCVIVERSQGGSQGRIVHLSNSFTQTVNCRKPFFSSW

Mus musculus [8] = assay: Immunosuppressive activity in OXA-induced Balb/c mouse T-cell dependent model of antibody response assessed as inhibition of IgG1 production in serum at 100 mg/kg, po qd pretreated for 30 mins followed by OXA challenge measured on day 7 post dose by ELISA; format: functional, organism-based
Salmonella typhimurium [9] = assay: Genotoxicity in Salmonella typhimurium TA100 up to 1667 ug/plate in presence or absence of liver S9 fraction by Ames test; format: toxicity, organism-based; settings: salmonella enterica subsp. enterica serovar typhimurium; method in brief: as §1
in vitro [10] = settings: mouse, liver microsomes
Mus musculus [11] = assay: Immunosuppressive activity in OXA-induced Balb/c mouse T-cell dependent model of antibody response assessed as inhibition of IgG1 production in serum at 100 mg/kg, po qd pretreated for 30 mins followed by OXA challenge measured on day 14 post dose by ELISA; format: functional, organism-based
Salmonella typhimurium [12] = assay: Genotoxicity in Salmonella typhimurium TA1537 up to 1667 ug/plate in presence or absence of liver S9 fraction by Ames test; format: toxicity, organism-based; settings: salmonella enterica subsp. enterica serovar typhimurium; method in brief: as §1
[13] = molecular target: Phosphatidylinositol 4-kinase alpha (Homo sapiens) (UniProt P42356); assay: Inhibition of PI4K3alpha (unknown origin) at 10 uM
Phosphatidylinositol 4-kinase alpha (Homo sapiens), sequence (P42356 whole entry, looked up): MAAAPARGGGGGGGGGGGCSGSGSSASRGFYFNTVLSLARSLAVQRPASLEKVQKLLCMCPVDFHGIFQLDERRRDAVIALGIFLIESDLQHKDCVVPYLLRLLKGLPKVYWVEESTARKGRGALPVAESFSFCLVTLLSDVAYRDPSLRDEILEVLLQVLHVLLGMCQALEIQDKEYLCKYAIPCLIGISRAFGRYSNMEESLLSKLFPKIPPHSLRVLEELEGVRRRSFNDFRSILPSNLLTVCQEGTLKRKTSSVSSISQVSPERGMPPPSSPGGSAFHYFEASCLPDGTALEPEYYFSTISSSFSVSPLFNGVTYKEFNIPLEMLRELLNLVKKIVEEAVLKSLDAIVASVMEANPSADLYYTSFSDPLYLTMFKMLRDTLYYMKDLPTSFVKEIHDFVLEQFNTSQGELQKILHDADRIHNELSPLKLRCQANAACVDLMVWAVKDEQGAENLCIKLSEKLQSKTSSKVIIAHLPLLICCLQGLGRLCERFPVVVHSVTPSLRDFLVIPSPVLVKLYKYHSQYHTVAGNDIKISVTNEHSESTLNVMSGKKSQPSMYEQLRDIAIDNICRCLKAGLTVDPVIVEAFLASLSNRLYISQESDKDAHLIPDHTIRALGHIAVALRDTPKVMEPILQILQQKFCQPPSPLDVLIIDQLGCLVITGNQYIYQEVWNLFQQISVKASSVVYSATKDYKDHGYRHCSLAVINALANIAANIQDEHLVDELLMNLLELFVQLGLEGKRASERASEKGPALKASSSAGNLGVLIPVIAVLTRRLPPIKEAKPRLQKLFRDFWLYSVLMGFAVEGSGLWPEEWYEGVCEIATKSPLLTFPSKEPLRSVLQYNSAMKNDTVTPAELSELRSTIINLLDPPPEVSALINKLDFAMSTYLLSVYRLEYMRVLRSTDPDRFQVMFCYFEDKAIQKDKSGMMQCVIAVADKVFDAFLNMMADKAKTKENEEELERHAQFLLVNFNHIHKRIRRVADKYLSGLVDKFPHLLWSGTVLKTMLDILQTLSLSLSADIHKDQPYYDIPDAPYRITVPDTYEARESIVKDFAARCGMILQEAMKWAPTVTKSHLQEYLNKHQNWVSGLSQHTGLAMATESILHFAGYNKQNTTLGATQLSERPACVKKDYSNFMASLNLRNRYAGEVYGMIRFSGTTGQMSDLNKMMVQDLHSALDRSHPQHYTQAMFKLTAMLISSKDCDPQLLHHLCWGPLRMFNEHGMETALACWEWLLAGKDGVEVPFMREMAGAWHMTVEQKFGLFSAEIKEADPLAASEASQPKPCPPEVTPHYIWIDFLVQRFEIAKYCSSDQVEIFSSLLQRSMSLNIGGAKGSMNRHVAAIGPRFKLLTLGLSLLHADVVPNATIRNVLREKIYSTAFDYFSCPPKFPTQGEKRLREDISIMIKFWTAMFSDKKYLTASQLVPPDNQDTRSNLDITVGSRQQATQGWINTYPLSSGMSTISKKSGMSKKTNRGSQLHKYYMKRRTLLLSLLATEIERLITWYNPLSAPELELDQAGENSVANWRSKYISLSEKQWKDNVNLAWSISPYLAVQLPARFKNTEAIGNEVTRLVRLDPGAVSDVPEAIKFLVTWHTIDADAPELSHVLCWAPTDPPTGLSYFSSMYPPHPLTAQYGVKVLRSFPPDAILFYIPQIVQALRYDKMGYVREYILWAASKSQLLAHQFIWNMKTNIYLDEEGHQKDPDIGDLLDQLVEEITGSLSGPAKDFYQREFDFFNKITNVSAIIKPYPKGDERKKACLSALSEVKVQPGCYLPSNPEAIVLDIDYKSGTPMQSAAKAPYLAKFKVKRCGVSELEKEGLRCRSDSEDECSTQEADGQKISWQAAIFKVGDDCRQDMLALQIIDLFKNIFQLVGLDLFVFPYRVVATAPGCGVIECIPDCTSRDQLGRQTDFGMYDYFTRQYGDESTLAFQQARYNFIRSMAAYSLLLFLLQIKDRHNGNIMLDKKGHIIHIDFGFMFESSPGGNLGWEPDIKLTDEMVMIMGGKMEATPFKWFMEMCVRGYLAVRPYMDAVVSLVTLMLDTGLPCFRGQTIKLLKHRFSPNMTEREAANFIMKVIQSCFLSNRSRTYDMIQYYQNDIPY

[14] = molecular target: Phosphatidylinositol 4-kinase type 2-alpha (Homo sapiens) (UniProt Q9BTU6); assay: Inhibition of recombinant human full length GST-tagged PI4K2alpha expressed in insect cells at 10 uM
Phosphatidylinositol 4-kinase type 2-alpha (Homo sapiens), sequence (Q9BTU6 whole entry): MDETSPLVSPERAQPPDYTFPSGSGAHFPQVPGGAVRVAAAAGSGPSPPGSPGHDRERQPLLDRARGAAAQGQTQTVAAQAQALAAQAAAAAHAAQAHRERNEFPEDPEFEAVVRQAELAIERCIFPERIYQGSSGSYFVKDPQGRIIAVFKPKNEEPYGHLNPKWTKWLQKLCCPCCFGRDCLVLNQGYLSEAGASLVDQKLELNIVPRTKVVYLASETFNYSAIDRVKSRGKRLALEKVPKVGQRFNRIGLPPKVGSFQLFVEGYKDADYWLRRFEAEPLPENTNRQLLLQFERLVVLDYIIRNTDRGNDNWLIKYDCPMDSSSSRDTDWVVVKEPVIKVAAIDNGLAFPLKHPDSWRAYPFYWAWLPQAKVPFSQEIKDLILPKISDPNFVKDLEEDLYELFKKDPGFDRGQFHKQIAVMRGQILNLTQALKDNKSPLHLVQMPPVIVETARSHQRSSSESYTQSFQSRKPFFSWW

Mus musculus [15] = assay: (§3) Inhibition of allograft rejection in Balb/c mouse heterotopic cardiac transplantation model using C57BL/6 as cardiac donor assessed as long-term graft survival rate by measuring cardiac allograft function by daily palpitation at 100 mg/kg administered via oral gavage as qd for 28 days relative to control; format: functional; settings: 672 h
Mus musculus [16] = assay: Immunosuppressive activity in Balb/c mouse assessed as inhibition of anti-CD3-mediated T-cell activation by measuring IFNgamma release in plasma at 10 mg/kg, po pretreated for 30 mins followed by anti-CD3 stimulation measured after 180 mins by ELISA relative to control; format: functional; method in brief: as §2
Mus musculus [17] = assay: Unbound AUC (infinity) in Balb/c mouse at 100 mg/kg, po after 1 hr; format: ADME, organism-based; settings: in vivo
[18] = Unbound Tmax in Balb/c mouse at 10 to 100 mg/kg, po; format: ADME, organism-based; settings: in vivo, read-out: fTmax
in vitro [19] = settings: human, liver microsomes
physchem [20] = settings: phosphate buffer, pH 7.4
Mus musculus [21] = assay: as §3, with “measured after treatment withdrawal” for “relative to control”; format: functional, organism-based
[22] = Apparent clearance in Balb/c mouse at 100 mg/kg, po after 1 hr; format: ADME, organism-based; settings: in vivo
Mus musculus [23] = assay: (§4) Half life in Balb/c mouse at 1 mg/kg, iv; format: ADME, organism-based; settings: in vivo
Method in brief: (§5)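 Intravenous PK in male Balb/C mice, n=3, at 1 mpk. Vehicle was 30% DMA or 15% NMP, depending on the compound.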

Mus musculus [24] = assay: Unbound Cmax in Balb/c mouse at 100 mg/kg, po after 1 hr; format: ADME, organism-based; settings: in vivo
Mus musculus [25] = assay: (§6) Clearance in Balb/c mouse at 1 mg/kg, iv; format: ADME, organism-based; settings: in vivo; method in brief: as §5
Cytochrome P450 3A4 = Cytochrome P450 3A4 (Homo sapiens, UniProt P08684)
Cytochrome P450 3A4, sequence (P08684 whole entry): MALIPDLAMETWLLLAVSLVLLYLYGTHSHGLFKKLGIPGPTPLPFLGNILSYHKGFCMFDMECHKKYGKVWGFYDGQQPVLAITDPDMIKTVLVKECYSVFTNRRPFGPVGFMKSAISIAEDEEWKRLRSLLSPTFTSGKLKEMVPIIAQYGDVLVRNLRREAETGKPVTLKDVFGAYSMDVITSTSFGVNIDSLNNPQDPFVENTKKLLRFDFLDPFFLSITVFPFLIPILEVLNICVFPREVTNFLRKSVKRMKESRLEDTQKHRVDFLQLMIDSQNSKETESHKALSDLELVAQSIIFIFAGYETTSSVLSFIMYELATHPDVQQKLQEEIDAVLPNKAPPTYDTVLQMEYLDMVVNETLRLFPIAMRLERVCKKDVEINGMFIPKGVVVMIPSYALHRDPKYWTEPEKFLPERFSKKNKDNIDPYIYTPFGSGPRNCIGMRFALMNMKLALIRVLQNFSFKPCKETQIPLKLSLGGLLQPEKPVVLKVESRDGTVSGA

Mus musculus [26] = assay: Immunosuppressive activity in Balb/c mouse assessed as inhibition of anti-CD3-mediated T-cell activation by measuring IFNgamma release in plasma at 100 mg/kg, po pretreated for 30 mins followed by anti-CD3 stimulation measured after 180 mins by ELISA relative to control; format: functional; method in brief: as §2
Mus musculus [27] = assay: Unbound AUC in Balb/c mouse at 1 mg/kg, iv; format: ADME, organism-based; settings: in vivo; method in brief: as §5
Mus musculus [28] = assay: (§7) Oral bioavailability in Balb/c mouse at 10 mg/kg after 1 hr; format: ADME, organism-based; settings: in vivo, 1 h
Method in brief: (§8)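 Male Balb/C mice, n=3. Oral dose of 10 mpk as a homogeneous suspension of crystalline solid in 0.1% Tween 80, 0.1% silicone antifoam, 1% methylcellulose (400 cps) in water. I.v. dose of 1 mpk in 30% DMA or 15% NMP, depending on the compound. Bioavailability was extrapolated from the i.v./p.o. experiments.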

[29] = Fraction unbound in mouse blood; format: ADME, tissue-based
Mus musculus [30] = assay: Unbound Cmax in Balb/c mouse at 30 mg/kg, po after 1 hr; format: ADME, organism-based; settings: in vivo
[31] = molecular target: Voltage-gated inwardly rectifying potassium channel KCNH2 (Homo sapiens, UniProt Q12809)
Voltage-gated inwardly rectifying potassium channel KCNH2, sequence (Q12809 whole entry): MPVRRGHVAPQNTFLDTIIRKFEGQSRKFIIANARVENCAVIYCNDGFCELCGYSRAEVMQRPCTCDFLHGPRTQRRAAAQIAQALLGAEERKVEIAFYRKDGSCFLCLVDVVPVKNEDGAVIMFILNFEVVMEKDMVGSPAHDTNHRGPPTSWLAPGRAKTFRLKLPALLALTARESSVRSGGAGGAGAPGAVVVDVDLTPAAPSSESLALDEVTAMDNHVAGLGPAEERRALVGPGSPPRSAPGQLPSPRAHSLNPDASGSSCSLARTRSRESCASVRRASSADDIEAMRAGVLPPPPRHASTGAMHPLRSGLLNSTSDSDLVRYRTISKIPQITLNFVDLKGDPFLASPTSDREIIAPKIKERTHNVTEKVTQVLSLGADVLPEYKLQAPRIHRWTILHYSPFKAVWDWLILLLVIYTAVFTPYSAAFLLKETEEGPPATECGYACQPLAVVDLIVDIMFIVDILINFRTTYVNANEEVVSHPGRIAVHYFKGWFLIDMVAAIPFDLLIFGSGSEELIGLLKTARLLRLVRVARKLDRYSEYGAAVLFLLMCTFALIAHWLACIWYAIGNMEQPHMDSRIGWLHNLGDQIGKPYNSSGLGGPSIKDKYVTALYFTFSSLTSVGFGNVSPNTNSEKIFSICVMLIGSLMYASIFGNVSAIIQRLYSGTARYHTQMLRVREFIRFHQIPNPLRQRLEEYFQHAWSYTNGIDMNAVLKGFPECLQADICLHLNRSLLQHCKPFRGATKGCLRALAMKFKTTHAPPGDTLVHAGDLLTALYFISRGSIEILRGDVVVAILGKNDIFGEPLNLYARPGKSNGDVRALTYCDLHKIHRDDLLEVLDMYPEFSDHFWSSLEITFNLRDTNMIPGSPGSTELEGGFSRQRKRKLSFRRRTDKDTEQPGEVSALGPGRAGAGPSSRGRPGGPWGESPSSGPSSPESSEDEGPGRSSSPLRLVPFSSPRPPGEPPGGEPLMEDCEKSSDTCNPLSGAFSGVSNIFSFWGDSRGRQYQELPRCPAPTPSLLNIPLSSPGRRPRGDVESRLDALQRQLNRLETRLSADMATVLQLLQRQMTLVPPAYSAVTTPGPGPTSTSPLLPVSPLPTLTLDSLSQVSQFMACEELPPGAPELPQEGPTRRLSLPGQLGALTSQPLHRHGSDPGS

[32] = Apparent clearance in Balb/c mouse at 10 mg/kg, po after 1 hr; format: ADME, organism-based; settings: in vivo
[33] = Apparent clearance in Balb/c mouse at 30 mg/kg, po after 1 hr; format: ADME, organism-based; settings: in vivo
Mus musculus [34] = assay: (§9) Volume of distribution at steady state in Balb/c mouse at 1 mg/kg, iv; format: ADME, organism-based; settings: in vivo; method in brief: as §5
Mus musculus [35] = assay: Immunosuppressive activity in Balb/c mouse assessed as inhibition of anti-CD3-mediated T-cell activation by measuring IFNgamma release in plasma at 1 mg/kg, po pretreated for 30 mins followed by anti-CD3 stimulation measured after 180 mins by ELISA relative to control; format: functional; method in brief: as §2
Salmonella typhimurium [36] = assay: Genotoxicity in Salmonella typhimurium TA1535 up to 2000 uM after 2 days in presence or absence of liver S9 fraction by Ames test; format: toxicity, organism-based; settings: salmonella enterica subsp. enterica serovar typhimurium, s9, 48 h
Method in brief: (§10)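 Ames MPF format with Salmonella typhimurium TA98, TA100, TA1535, TA1537 and E. coli uvrA. Run with and without metabolic activation (S9), 2-day incubation, up to 2000 µM.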

Salmonella typhimurium [37] = assay: Genotoxicity in Salmonella typhimurium TA98 up to 2000 uM after 2 days in presence or absence of liver S9 fraction by Ames test; format: toxicity, organism-based; settings: salmonella enterica subsp. enterica serovar typhimurium, s9, 48 h; method in brief: as §10
Salmonella typhimurium [38] = assay: Genotoxicity in Salmonella typhimurium TA1537 up to 2000 uM after 2 days in presence or absence of liver S9 fraction by Ames test; format: toxicity, organism-based; settings: salmonella enterica subsp. enterica serovar typhimurium, s9, 48 h; method in brief: as §10
Escherichia coli = assay: Genotoxicity in Escherichia coli uvrA up to 2000 uM after 2 days in presence or absence of liver S9 fraction by Ames test; format: toxicity, organism-based; settings: s9, 48 h; method in brief: as §10
Mus musculus [39] = assay: Inhibition of allograft rejection in Balb/c mouse heterotopic cardiac transplantation model using C57BL/6 as cardiac donor assessed as long-term graft survival rate by measuring cardiac allograft function by daily palpitation at 5 mg/kg, po qd for 28 days; format: functional, organism-based; settings: in the assay text read “for 14 days” for “for 28 days”
Method in brief: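 Heterotopic cardiac allografts from C57BL/6 donors into Balb/C recipients. Recipients received 5 mpk as a homogeneous suspension in 0.1% Tween 80, 0.1% silicone antifoam, 1% methylcellulose (400 cps), or vehicle alone, by oral gavage once daily. Survival was compared with vehicle; rejection was indicated when the graft stopped beating.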

[40] = as §4; format: ADME, organism-based; settings: Balb/c, in vivo; method in brief: as §5
Salmonella typhimurium [41] = assay: Genotoxicity in Salmonella typhimurium TA100 up to 2000 uM after 2 days in presence or absence of liver S9 fraction by Ames test; format: toxicity, organism-based; settings: salmonella enterica subsp. enterica serovar typhimurium, s9, 48 h; method in brief: as §10
[42] = as §6; format: ADME, organism-based; settings: Balb/c, in vivo; method in brief: as §5
[43] = as §7; format: ADME, organism-based; settings: Balb/c, in vivo; method in brief: as §8
[44] = as §9; format: ADME, organism-based; settings: Balb/c, in vivo, read-out: Vdss; method in brief: as §5
[45] = Thermodynamic solubility of the compound in pH 7.4 solution after 90 mins by UVLC-MS analysis; format: physicochemical; settings: pH 7.4 solution, pH 7.4; read-out: Therm_solubility
Salmonella typhimurium [46] = assay: Genotoxicity in Salmonella typhimurium TA98 up to 1000 uM after 2 days in presence or absence of liver S9 fraction by Ames test; format: toxicity, organism-based; settings: salmonella enterica subsp. enterica serovar typhimurium, s9, 48 h
Method in brief: (§11)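 MiniAMES (MPF format) with Salmonella typhimurium TA98, TA100 and TA1537, with and without S9 metabolic activation. 2-day incubation, top concentration 1000 µM.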

Salmonella typhimurium [47] = assay: Genotoxicity in Salmonella typhimurium TA100 up to 1000 uM after 2 days in presence or absence of liver S9 fraction by Ames test; format: toxicity, organism-based; settings: salmonella enterica subsp. enterica serovar typhimurium, s9, 48 h; method in brief: as §11
Salmonella typhimurium [48] = assay: Genotoxicity in Salmonella typhimurium TA1537 up to 1000 uM after 2 days in presence or absence of liver S9 fraction by Ames test; format: toxicity, organism-based; settings: salmonella enterica subsp. enterica serovar typhimurium, s9, 48 h; method in brief: as §11

SMILES: COc1ccc(NC(=O)N2CCN(c3nc(N)nc4scnc34)CC2)cc1
fCmax (Mus musculus [1]): 154 nM
Activity (Salmonella typhimurium [2]): Non-Toxic
solubility kinetic at 1.5 h (physchem [3]): 85 µM (≈ 32.8 µg/mL)
fAUC (Mus musculus [4]): 769 nM·h
inhibition (Mus musculus [5]): Dose-dependent effect
fAUC (Mus musculus [6]): 332 to 333 nM·h
inhibition [7]: inactive
inhibition (Mus musculus [8]): Active
Activity (Salmonella typhimurium [9]): Non-Toxic
microsomal CLint at 0.75 h, 3 µM (in vitro [10]): 15 µL/min/mg
inhibition (Mus musculus [11]): Active
Activity (Salmonella typhimurium [12]): Non-Toxic
inhibition [13]: inactive
inhibition [14]: inactive
survival at 100 mg/kg (Mus musculus [15]): 50%
inhibition in vivo at 10 mg/kg (Mus musculus [16]): 54.9%
fAUC (Mus musculus [17]): 3.907 µM·h
Tmax [18]: 1 h
microsomal CLint at 0.75 h, 3 µM (in vitro [19]): 21 µL/min/mg
logD at 1.5 h (physchem [20]): 1.85
inhibition (Mus musculus [21]): Active
CL/F [22]: 86 mL/min/kg
t1/2 (Mus musculus [23]): Nd(Insoluble)
fCmax (Mus musculus [24]): 967 nM
CL (Mus musculus [25]): Nd(Insoluble)
IC50 (Cytochrome P450 3A4): > 20 µM
inhibition in vivo at 100 mg/kg (Mus musculus [26]): 87.5%
fAUC (Mus musculus [27]): Nd(Insoluble)
F (Mus musculus [28]): Nd(Insoluble)
fraction unbound [29]: 0.061
fCmax (Mus musculus [30]): 444 nM
IC50 [31]: 28 µM
CL/F [32]: 80 mL/min/kg
CL/F [33]: 112 mL/min/kg
Vdss (Mus musculus [34]): Nd(Insoluble)
inhibition in vivo at 1 mg/kg (Mus musculus [35]): 24.6%

fCmax (Mus musculus [1]): 2113 nM
solubility kinetic at 1.5 h (physchem [3]): > 350 µM
fAUC (Mus musculus [6]): 6941 nM·h
microsomal CLint at 0.75 h, 3 µM (in vitro [10]): 6 µL/min/mg
microsomal CLint at 0.75 h, 3 µM (in vitro [19]): 4 µL/min/mg
logD at 1.5 h (physchem [20]): 1.47
half-life [40]: 84 min
clearance [42]: 5 mL/min/kg
fAUC (Mus musculus [27]): 684 nM·h
bioavailability [43]: 100%
fraction unbound [29]: 0.09
CL/F [32]: 5.3 mL/min/kg
Vd [44]: 0.6 L/kg
solubility thermodynamic at 1.5 h [45]: 110 µM (≈ 45.2 µg/mL)
SMILES: COc1ccc(NC(=O)N2CCN(c3nc(N)nc4c3cnn4C)[C@@H](C)C2)c(C)c1
Activity (Salmonella typhimurium [36]): Non-Toxic
Activity (Salmonella typhimurium [37]): Non-Toxic
Activity (Salmonella typhimurium [38]): Non-Toxic
Activity (Escherichia coli): Non-Toxic
Activity (Mus musculus [39]): Active
Activity (Salmonella typhimurium [41]): Non-Toxic

SMILES: COc1ccc(N)c(C)c1.Cl
Activity (Salmonella typhimurium [46]): Non-Toxic
Activity (Salmonella typhimurium [47]): Non-Toxic
Activity (Salmonella typhimurium [48]): Non-Toxic
